Results taken from PubChem BioAssay.
Unmarked numbers belong to inactive results.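 Rule for the calls, unless noted: active = viability at or under a set limit in both replicates, limit being median viability minus 3 SD (cut at about 48% in these data, passing the limit was not always enough); inconclusive = at or under the limit in just one replicate; inactive = at or above the limit in both replicates.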

Assay: HUVEC growth inhibition – cell-based, human, primary screen (AID 575;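 active = viability at or below 30% in both replicate assays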;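 note: 100% = median of untreated cell wells with 0.1% DMSO on each plate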)
Details: HUVEC proliferation, CellTiter-Glo luminescence, 72 h; at 10 µM; active compounds read low
Outline: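 Test system: primary human umbilical vein endothelial cells; medium: endothelial basal medium with 2% FBS plus growth supplements; dosing: 10 µM compound only; times: 72 h treatment at 37 °C; signal: CTG luminescence; read-out: % viability relative to median vehicle-well signal on each plate; control set: vehicle and MePR control wells; plate: 384-well, collagen-coated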

Row | Compound | viability
1 | CC1CCc2nn(CC(=O)NCc3ccc4c(c3)OCO4)cc2C1 (stereo not given) | 90.7%
2 | CCC(C)(C(=O)NC1CCCC1)N(Cc1cccs1)C(C)=O (stereo not given) | 102%
3 | COc1ccc(CCNC(=O)c2cnn3ccccc23)c(OC)c1OC | 78.8%
4 | CC1CCCN(S(=O)(=O)c2coc(C(N)=O)c2)C1 (stereo not given) | 82.6%
5 | Cn1c(C(=O)NCC2CCCO2)cc2c(=O)n(C)c3ccccc3c21 (stereo not given) | 84.8%
6 | O=C(Nc1cnn(Cc2ccc(Cl)cc2Cl)c1)c1noc2c1CCCC2 | 71.8%
7 | Clc1cccc(N2CCN(Cc3nc(-c4ccccc4)no3)CC2)c1 | 109%
8 | COC(=O)C1=C(C)NC(C)=C(C(=O)OC)C1C1CC=CCC1 (stereo not given) | 75.4%
9 | Cc1nnc(SCC(=O)NCc2ccccc2)s1 | 81.2%
10 | CC1=C(C(=O)Nc2ccc(F)cc2)C(c2cccc(C)c2)n2nc(CCCO)nc2N1 (stereo not given) | 79%
11 | CCOc1ccc(OCCCCN(C)C)cc1 | 87.2%
12 | CCCC(=O)C1=C(N(C)c2ccccc2)CC(C)(C)C(C(=O)OC)C1=O (stereo not given) | 97.9%
13 | CC1Cc2ccccc2N1C(=O)C12CCC(C)(C(=O)C1)C2(C)C (stereo not given) | 92.6%
14 | CC1CN(c2ccc(Oc3ccccc3)cc2)c2nc3c(c(=O)n(CC(N)=O)c(=O)n3C)n2C1 (stereo not given) | 77.5%
15 | COc1ccc(N2CCN(C(c3ccccc3)c3sc4nc(C)nn4c3O)CC2)cc1 (stereo not given) | 82.2%
16 | O=C(CCn1c(=O)oc2ccccc21)NCc1ccco1 | 89.9%
17 | COc1cccc(C2CC(c3ccc(C)cc3)n3nc(N)nc3N2)c1 (stereo not given) | 95.3%
18 | Cc1onc(-c2c(Cl)cccc2Cl)c1C(=O)NCC1CCCO1 (stereo not given) | 97.7%
19 | CC(=O)Nc1cccc(NC(=O)CSc2nn3c(=O)c(C)nnc3s2)c1 | 76.8%
20 | Cc1ccc2cc(CCNC(=O)C(C)C)c(=O)[nH]c2c1C | 99.4%

Row | Compound | viability
21 | CCOC(=O)c1c(C)n(C)c2c(C)cc(O)c(OC(C)=O)c12 | 103%
22 | CC(C)(O)C#Cc1ccc(C(=O)N2CCN(C(=O)c3ccco3)CC2)cc1 | 108%
23 | COc1ccc(-n2ncc3c(N4CCC(C)CC4)ncnc32)cc1 | 56.2%
24 | CCc1nc2sc(C)c(C)c2c(=O)n1CCO | 104%
25 | COc1cc2c(cc1OC)CN(C(=O)CSc1nc3[nH]ncc3c(=O)n1-c1ccccc1)CC2 | 79.7%
26 | Cc1ccccc1-n1c(Cn2c(=O)sc3ccccc32)nnc1SCC(N)=O | 92.3%
27 | Cc1nc2sc(C(c3cccs3)N3CCOCC3)c(O)n2n1 (stereo not given) | 94.8%
28 | Cc1nc2ccccc2c2oc(C(=O)N3CCN(C(=O)c4ccco4)CC3)cc12 | 87.4%
29 | CCC(C)NC(=O)c1cn(CC)c2ccc(S(=O)(=O)N(C)C)cc2c1=O (stereo not given) | 85.7%
30 | O=C(OCN1C(=O)c2ccccc2C1=O)C1CCCCC1 | 87.3%
31 | O=C(Nc1nc(-c2ccccn2)cs1)C1CC1 | 96.1%
32 | COCCOC(=O)C1=C(C)N=c2s/c(=C\c3cccs3)c(=O)n2C1c1cccs1 (stereo not given) | 82.4%
33 | CCOC(=O)c1sc2nc(NC(=O)C(C)(C)C)sc2c1C | 62.8%
34 | Cn1c(Cc2ccccc2)nnc1SCC(=O)NC1CCCCC1 | 91.5%
35 | CCCNC(=O)C1CC(=O)N(c2ccc(OCC(=O)Nc3cc(C)cc(C)c3)cc2)C1 (stereo not given) | 80.5%
36 | O=P(O)(CN1CCCCCC1)CN1CCCCCC1 | 96.6%
37 | O=c1oc2c3c4c(cc2cc1-c1nc2ccccc2[nH]1)CCCN4CCC3 | 71.7%
38 | CCOC(=O)c1[nH]c(C)c(C(=O)NC)c1C | 89.7%
39 | CCCOc1ccc(C2C(C(=O)OC)=CN(CCOC)C=C2C(=O)OC)cc1 | 96.4%
40 | CCCCN(CC)CCCNC(=O)c1cc2c(=O)n(C)c3ccccc3c2n1C | 67.5%

Assay: H69AR cell proliferation blockers – human, duplicate replicates, primary screen (AID 580);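 note: 100% = mean luminescence of untreated wells and 0% = no signal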
Details: H69AR lung tumor cells viability, ATP luminescence, 72 h; at 10 µM; active compounds read low

Row | Compound | viability
41 | CC1CCc2nn(CC(=O)NCc3ccc4c(c3)OCO4)cc2C1 (stereo not given) | 100%
42 | CCC(C)(C(=O)NC1CCCC1)N(Cc1cccs1)C(C)=O (stereo not given) | 96.9%
43 | COc1ccc(CCNC(=O)c2cnn3ccccc23)c(OC)c1OC | 96.5%
44 | CC1CCCN(S(=O)(=O)c2coc(C(N)=O)c2)C1 (stereo not given) | 94.6%
45 | Cn1c(C(=O)NCC2CCCO2)cc2c(=O)n(C)c3ccccc3c21 (stereo not given) | 83.6%
46 | O=C(Nc1cnn(Cc2ccc(Cl)cc2Cl)c1)c1noc2c1CCCC2 | 88.2%
47 | Clc1cccc(N2CCN(Cc3nc(-c4ccccc4)no3)CC2)c1 | 91.3%
48 | COC(=O)C1=C(C)NC(C)=C(C(=O)OC)C1C1CC=CCC1 (stereo not given) | 100%
49 | Cc1nnc(SCC(=O)NCc2ccccc2)s1 | 101%
50 | CC1=C(C(=O)Nc2ccc(F)cc2)C(c2cccc(C)c2)n2nc(CCCO)nc2N1 (stereo not given) | 94%
51 | CCOc1ccc(OCCCCN(C)C)cc1 | 88.5%
52 | CCCC(=O)C1=C(N(C)c2ccccc2)CC(C)(C)C(C(=O)OC)C1=O (stereo not given) | 94.4%
53 | CC1Cc2ccccc2N1C(=O)C12CCC(C)(C(=O)C1)C2(C)C (stereo not given) | 82.1%
54 | CC1CN(c2ccc(Oc3ccccc3)cc2)c2nc3c(c(=O)n(CC(N)=O)c(=O)n3C)n2C1 (stereo not given) | 79.1%
55 | COc1ccc(N2CCN(C(c3ccccc3)c3sc4nc(C)nn4c3O)CC2)cc1 (stereo not given) | 90%
56 | O=C(CCn1c(=O)oc2ccccc21)NCc1ccco1 | 91%
57 | COc1cccc(C2CC(c3ccc(C)cc3)n3nc(N)nc3N2)c1 (stereo not given) | 98.2%
58 | Cc1onc(-c2c(Cl)cccc2Cl)c1C(=O)NCC1CCCO1 (stereo not given) | 111%
59 | CC(=O)Nc1cccc(NC(=O)CSc2nn3c(=O)c(C)nnc3s2)c1 | 90.8%
60 | Cc1ccc2cc(CCNC(=O)C(C)C)c(=O)[nH]c2c1C | 99%

Row | Compound | viability
61 | CCOC(=O)c1c(C)n(C)c2c(C)cc(O)c(OC(C)=O)c12 | 101%
62 | CC(C)(O)C#Cc1ccc(C(=O)N2CCN(C(=O)c3ccco3)CC2)cc1 | 96.9%
63 | COc1ccc(-n2ncc3c(N4CCC(C)CC4)ncnc32)cc1 | 76.6%
64 | CCc1nc2sc(C)c(C)c2c(=O)n1CCO | 94.7%
65 | COc1cc2c(cc1OC)CN(C(=O)CSc1nc3[nH]ncc3c(=O)n1-c1ccccc1)CC2 | 91.7%
66 | Cc1ccccc1-n1c(Cn2c(=O)sc3ccccc32)nnc1SCC(N)=O | 84.8%
67 | Cc1nc2sc(C(c3cccs3)N3CCOCC3)c(O)n2n1 (stereo not given) | 88.6%
68 | Cc1nc2ccccc2c2oc(C(=O)N3CCN(C(=O)c4ccco4)CC3)cc12 | 83.1%
69 | CCC(C)NC(=O)c1cn(CC)c2ccc(S(=O)(=O)N(C)C)cc2c1=O (stereo not given) | 78.9%
70 | O=C(OCN1C(=O)c2ccccc2C1=O)C1CCCCC1 | 87.6%
71 | O=C(Nc1nc(-c2ccccn2)cs1)C1CC1 | 82%
72 | COCCOC(=O)C1=C(C)N=c2s/c(=C\c3cccs3)c(=O)n2C1c1cccs1 (stereo not given) | 71.9%
73 | CCOC(=O)c1sc2nc(NC(=O)C(C)(C)C)sc2c1C | 79.3%
74 | Cn1c(Cc2ccccc2)nnc1SCC(=O)NC1CCCCC1 | 92.5%
75 | CCCNC(=O)C1CC(=O)N(c2ccc(OCC(=O)Nc3cc(C)cc(C)c3)cc2)C1 (stereo not given) | 95.6%
76 | O=P(O)(CN1CCCCCC1)CN1CCCCCC1 | 107%
77 | O=c1oc2c3c4c(cc2cc1-c1nc2ccccc2[nH]1)CCCN4CCC3 | 83.3%
78 | CCOC(=O)c1[nH]c(C)c(C(=O)NC)c1C | 98.8%
79 | CCCOc1ccc(C2C(C(=O)OC)=CN(CCOC)C=C2C(=O)OC)cc1 | 90.4%
80 | CCCCN(CC)CCCNC(=O)c1cc2c(=O)n(C)c3ccccc3c2n1C | 70.1%
